pEC50: −log10 of the molar value. Active and inactive are the calls of the source. The rule behind the calls is not given here.

For orientation: pEC50 means the EC50 on a negative log10 scale, so that one unit is a factor of ten. Read a low pEC50 as a large EC50.

In test [1] the target is T1, Peroxisome proliferator-activated receptor alpha (Homo sapiens) (UniProt Q07869).
T1 sequence (whole entry): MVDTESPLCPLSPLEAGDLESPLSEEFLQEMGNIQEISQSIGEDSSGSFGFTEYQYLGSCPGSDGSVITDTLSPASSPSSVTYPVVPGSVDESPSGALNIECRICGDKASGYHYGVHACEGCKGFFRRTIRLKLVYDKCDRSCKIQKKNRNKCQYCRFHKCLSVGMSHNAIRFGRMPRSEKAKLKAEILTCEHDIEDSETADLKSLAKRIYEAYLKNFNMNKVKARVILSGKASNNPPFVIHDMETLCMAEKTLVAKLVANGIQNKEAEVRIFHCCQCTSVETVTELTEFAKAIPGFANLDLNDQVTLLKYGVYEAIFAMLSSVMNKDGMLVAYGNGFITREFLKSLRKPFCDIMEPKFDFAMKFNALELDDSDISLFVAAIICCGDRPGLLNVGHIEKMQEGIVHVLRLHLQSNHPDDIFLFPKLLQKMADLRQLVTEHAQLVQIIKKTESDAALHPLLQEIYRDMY
Kind of test: Agonist activity at human PPARalpha at 5 uM after 22 to 24 hrs by luciferase reporter gene assay. The method, boiled down:
(§1)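 hPPARα luciferase reporter cells; read-out via oxyluciferin production. […] Fold-induction over DMSO control ± S.E. (n = 3), single experiment.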
(In general: In a reporter assay the amount or activity of a reporter protein is the signal.)

Test [2] addresses T1, Peroxisome proliferator-activated receptor alpha (Homo sapiens). Kind of test: Agonist activity at human PPARalpha at 10 uM after 22 to 24 hrs by luciferase reporter gene assay. The method, boiled down:
as §1

Test [3] shares this target. Kind of test: Agonist activity at human PPARalpha after 22 to 24 hrs by luciferase reporter gene assay relative to GW590735. The method, boiled down: (§2)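 Human PPAR luciferase reporter cell lines; luciferase read-out through oxyluciferin production. 10-point dose-response in triplicate, single experiment, giving EC50.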
The target in test [4] is T2, Peroxisome proliferator-activated receptor alpha (Homo sapiens, UniProt Q07869).
T2 sequence (Q07869 whole entry): T1 sequence (whole entry)
The test is described as follows: Agonist activity at human PPARalpha after 22 to 24 hrs by luciferase reporter gene assay. The method, boiled down: as §2

Test [5] has as its target T3, Peroxisome proliferator-activated receptor gamma (Homo sapiens, UniProt P37231).
T3 sequence (P37231 whole entry): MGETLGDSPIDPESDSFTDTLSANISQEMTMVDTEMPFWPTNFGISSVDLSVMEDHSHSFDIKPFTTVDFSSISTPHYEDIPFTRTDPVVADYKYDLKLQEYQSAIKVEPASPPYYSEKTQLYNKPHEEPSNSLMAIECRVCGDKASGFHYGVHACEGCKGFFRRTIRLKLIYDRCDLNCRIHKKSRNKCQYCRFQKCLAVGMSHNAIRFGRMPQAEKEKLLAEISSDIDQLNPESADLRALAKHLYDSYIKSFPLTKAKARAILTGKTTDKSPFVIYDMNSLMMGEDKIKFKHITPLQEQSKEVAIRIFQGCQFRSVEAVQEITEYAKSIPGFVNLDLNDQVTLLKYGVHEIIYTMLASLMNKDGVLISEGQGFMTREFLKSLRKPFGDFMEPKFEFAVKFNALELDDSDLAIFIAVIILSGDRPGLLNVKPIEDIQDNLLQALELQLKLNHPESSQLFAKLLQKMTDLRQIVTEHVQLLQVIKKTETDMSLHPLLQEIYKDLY
Kind of test: Agonist activity at human PPARgamma after 22 to 24 hrs by luciferase reporter gene assay. The method, boiled down:
as §2

Test [6] has as its target T4, Peroxisome proliferator-activated receptor delta (Homo sapiens, UniProt Q03181).
T4 sequence (Q03181 whole entry): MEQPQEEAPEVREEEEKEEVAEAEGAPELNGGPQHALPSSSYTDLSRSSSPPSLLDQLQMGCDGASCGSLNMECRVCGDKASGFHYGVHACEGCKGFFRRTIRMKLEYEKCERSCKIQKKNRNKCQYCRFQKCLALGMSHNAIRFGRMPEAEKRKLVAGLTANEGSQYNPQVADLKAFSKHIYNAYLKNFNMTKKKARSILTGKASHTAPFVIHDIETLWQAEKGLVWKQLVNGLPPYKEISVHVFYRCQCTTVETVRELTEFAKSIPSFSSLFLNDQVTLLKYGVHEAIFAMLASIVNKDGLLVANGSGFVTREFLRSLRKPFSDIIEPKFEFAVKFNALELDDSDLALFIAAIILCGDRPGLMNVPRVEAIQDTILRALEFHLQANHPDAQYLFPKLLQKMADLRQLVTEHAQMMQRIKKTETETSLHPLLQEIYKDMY
Kind of test: Agonist activity at human PPARdelta after 22 to 24 hrs by luciferase reporter gene assay.

For test [7], the target named is T5, Peroxisome proliferator-activated receptor alpha (Mus musculus) (UniProt P23204).
T5 sequence (whole entry): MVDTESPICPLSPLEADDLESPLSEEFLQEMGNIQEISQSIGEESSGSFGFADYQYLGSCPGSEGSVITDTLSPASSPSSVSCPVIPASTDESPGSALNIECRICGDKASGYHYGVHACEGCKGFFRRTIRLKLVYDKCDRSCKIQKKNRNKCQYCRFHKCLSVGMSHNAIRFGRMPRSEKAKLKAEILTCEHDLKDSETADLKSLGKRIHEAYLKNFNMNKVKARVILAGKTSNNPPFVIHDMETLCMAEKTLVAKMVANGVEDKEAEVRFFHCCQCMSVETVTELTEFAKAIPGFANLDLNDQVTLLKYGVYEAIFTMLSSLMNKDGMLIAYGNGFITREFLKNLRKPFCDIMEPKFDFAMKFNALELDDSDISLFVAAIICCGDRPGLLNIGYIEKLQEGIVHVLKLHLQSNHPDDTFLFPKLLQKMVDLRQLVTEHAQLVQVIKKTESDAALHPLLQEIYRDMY
Kind of test: Agonist activity at PPARalpha in C57BL/6N mouse assessed as upregulation of PPARalpha protein expression after 24 hrs by Western blot method. The method, boiled down: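 Mouse 661W cells exposed for 24 h. PPARα protein detected by Western blot and quantified by densitometry. Experiments performed three times in triplicate; mean ± S.D.; Student's t-test.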
Background: In western blotting, separated proteins are transferred to a membrane and probed.

Test [8] addresses T5, Peroxisome proliferator-activated receptor alpha (Mus musculus). Kind of test: Agonist activity at PPARalpha in C57BL/6N mouse assessed as upregulation of Slc25a20 gene expression at 10 to 100 uM after 24 hrs by RT-PCR method. The method, boiled down: (§3)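 Mouse 661W cells treated for 24 h; target mRNA quantified by RT-PCR (n = 6). Reported as mean ± S.D.; group differences tested with Student's t-test.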

The target is the same in test [9]. Kind of test: Agonist activity at PPARalpha in C57BL/6N mouse assessed as upregulation of Fabp3 gene expression at 10 to 100 uM after 24 hrs by RT-PCR method. The method, boiled down:
as §3

Test [10] has the same target. Kind of test: Agonist activity at PPARalpha in C57BL/6N mouse assessed as upregulation of Cpt1a gene expression at 10 to 100 uM after 24 hrs by RT-PCR method. The method, boiled down: as §3
Test [11] has the same target. The test is described as follows: Agonist activity at PPARalpha in C57BL/6N mouse assessed as upregulation of Acadm gene expression at 10 to 100 uM after 24 hrs by RT-PCR method. The method, boiled down: as §3
For another test, the species on record is Homo sapiens. The test is described as follows: Antimigratory activity in HRCEC after 10 to 24 hrs by wound healing assay. It counts as functional. An outline of the steps:
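Wound healing (scratch) assay in human retinal capillary endothelial cells, closure assessed at 10 h and 24 h incubation. Performed three times in triplicate; mean ± S.D.; Student's t-test.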

The target of test [12] is T2, Peroxisome proliferator-activated receptor alpha. Kind of test: Agonist activity at PPARalpha (unknown origin) expressed in reporter combo cells after 36 hrs by dual luciferase reporter gene assay. It counts as cell-based. The method, boiled down: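 Human PPARα luciferase reporter cell line. Luciferase activity was read indirectly as oxyluciferin production. EC50 came from a 10-point dose-response, dosed in triplicate in a single experiment. In the initial screen, agonism was expressed as fold-induction over the DMSO control (n = 3) at 5 and 50 μM.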

Consider `CC(C)(Oc1cccc(NCc2ccc(OCc3ccccc3)cc2)c1)C(=O)O`, for which, in test [1], the outcome was inactive. Further, in test [2], the outcome was Active.

With `CC(C)(Oc1cccc(NCc2ccc(OCc3cc(F)cc(F)c3)cc2)c1)C(=O)O`, in test [1], the result was inactive. For the same compound, the outcome in [2] was Active.

In the case of `COc1ccc(COc2ccc(CNc3cccc(C(=O)O)c3)c(OCc3ccc(OC)cc3)c2)cc1`, the fold change (FC) in test [3] worked out at 1.1. Further, the pEC50 is 5.29 in test [4], below 4.00 in test [5] and below 4.00 in test [6].

Turning to `CC(C)(Oc1cccc(NCc2ccc(OCc3ccc(Cl)cc3)cc2)c1)C(=O)O`, the result in [1] was inactive. In addition, the result in [2] was Active.

On to `O=C(O)c1cccc(NCc2ccc(OCc3ccc(Cl)cc3)cc2)c1`, for which the result in [1] and in [2] was Active.

On to `COc1ccc(COc2ccc(CNc3cccc(OC(C)(C)C(=O)O)c3)cc2)cc1`, for which the outcome in [1] was inactive. Also, in test [2], the outcome was Active. In addition, the negative-log EC50 (pEC50) is 4.74 in [5] and 4.41 in [6].

Turning to `COc1ccc(COc2ccc(CNc3cccc(C(=O)O)c3)cc2)cc1`, the Activity entry (in test [7]; in the test listed under Homo sapiens) was “Dose-dependent effect” each time. Further, the outcome in test [8], in test [9], in test [10] and in test [11] was Active. Also, the pEC50 in test [5] and in [6] was below 4.00 throughout.

Turning to `O=C(O)c1cccc(NCc2ccc(OCc3cc(F)cc(F)c3)cc2)c1`, the result in test [1] and in [2] was Active.

On to `COc1ccc(COc2ccc(CNc3cccc(OC(C)(C)C(=O)O)c3)c(OCc3ccc(OC)cc3)c2)cc1`, for which the fold change (FC) in [3] came out at 1.4. The pEC50 in [4] is 5.68; in test [5], 5.25; in [6], 5.05.

Turning to `O=C(O)c1cccc(NCc2ccc(OCc3ccc(Cl)cc3Cl)cc2)c1`, the result in [1] was Active.

Consider `O=C(O)c1cccc(NCc2ccc(OCc3ccccc3)cc2)c1`, for which the result in test [1] and in test [2] was Active.

For `O=C(O)c1cccc(NCc2ccc(OCc3ccc([N+](=O)[O-])cc3)cc2)c1`, the outcome in test [1] was Active.

The compound `Cc1c(Cl)ccc2c(C(=O)O)cc(-c3ccccc3)nc12` had a negative-log EC50 (pEC50) in [12] of 4.30 to 4.60.
